Where two headings read alike, the source gives them in different places.
Assays:
[1] = test system: α-glucosidase; details: cited from earlier work
[2] = target: T1, α-glucosidase (Saccharomyces cerevisiae, UniProt P53341); experiment: Kinetic analysis of inhibitory type; format: biochemical; details: Lineweaver–Burk plots
[3] = target: Saccharomyces cerevisiae α-glucosidase (Saccharomyces cerevisiae, UniProt P53341); experiment: α-Glucosidase enzyme activity; format: biochemical; details: at the concentration of 125 μmol L^−1
Chain of Saccharomyces cerevisiae α-glucosidase (P53341 whole entry): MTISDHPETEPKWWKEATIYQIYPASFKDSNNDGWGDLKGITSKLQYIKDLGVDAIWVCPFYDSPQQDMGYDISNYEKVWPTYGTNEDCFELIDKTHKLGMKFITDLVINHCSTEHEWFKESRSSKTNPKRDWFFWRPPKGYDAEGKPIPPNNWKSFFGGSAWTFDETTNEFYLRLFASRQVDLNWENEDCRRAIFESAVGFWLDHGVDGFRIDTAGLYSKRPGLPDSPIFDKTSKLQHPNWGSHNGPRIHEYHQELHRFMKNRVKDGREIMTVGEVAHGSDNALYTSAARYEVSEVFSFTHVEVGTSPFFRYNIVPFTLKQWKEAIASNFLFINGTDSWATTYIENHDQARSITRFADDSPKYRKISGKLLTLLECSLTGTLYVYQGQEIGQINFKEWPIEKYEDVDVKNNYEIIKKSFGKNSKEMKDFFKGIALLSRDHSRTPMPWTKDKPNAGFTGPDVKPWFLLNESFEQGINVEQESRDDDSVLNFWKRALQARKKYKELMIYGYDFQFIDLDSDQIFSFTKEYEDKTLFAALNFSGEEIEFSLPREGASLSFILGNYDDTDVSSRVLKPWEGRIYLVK

[4] = target: T1, α-glucosidase; experiment: Fluorescence quenching and thermodynamic analysis; format: binding; details: for ΔH° enthalpy change / ΔS° entropy change: van't Hoff plot over 298, 304, 310 K
[5] = target: T1, α-glucosidase; experiment: CD spectroscopy of secondary structure
In short: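 Far-UV CD spectra (190–250 nm) were recorded for S. cerevisiae α-glucosidase held at 2 μmol L−1, with test flavonol added at flavonol:enzyme molar ratios of 0:1, 40:1 and 80:1. Each spectrum was averaged over three scans under constant nitrogen flush, and the buffer signal was subtracted. Experiments were done in triplicate.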

[6] = target: T1, α-glucosidase; experiment: Reversibility, plots of v vs. [α-glucosidase]; format: biochemical; details: myricetin 0–6.25 × 10^−5 mol L^−1, c(pNPG) = 3.13 × 10^−4 mol L^−1
[7] = clinically used antidiabetic drugs
[8] = natural α-glucosidase inhibitors
[9] = molar ratio of myricetin to α-glucosidase 40 : 1
[10] = molar ratio of myricetin to α-glucosidase 80 : 1

T1 sequence (P53341 whole entry): as above

| Inhibitory type [2] | Ksv, Stern–Volmer quenching constant ([4]; 298 K) | n, number of binding sites per protein molecule ([4]; 298 K) | ΔG° free energy change ([4]; 298 K) [kcal/mol] | Ksv, Stern–Volmer quenching constant ([4]; 304 K) | n, number of binding sites per protein molecule ([4]; 304 K) | ΔG° free energy change ([4]; 304 K) [kcal/mol] | n, number of binding sites per protein molecule ([4]; 310 K) | ΔG° free energy change ([4]; 310 K) [kcal/mol] | ΔH° enthalpy change [4] [kcal/mol] | ΔS° entropy change [4] [J mol^−1K^−1] | SMILES | type of α-glucosidase inhibition (reported) [1, 7] | type of α-glucosidase inhibition (reported) [1, 8] | also measured |
| --- | --- | --- | --- | --- | --- | --- | --- | --- | --- | --- | --- | --- | --- | --- |
| – | – | – | – | – | – | – | – | – | – | – | OCC(CO)N[C@H]1C[C@](O)(CO)[C@@H](O)[C@H](O)[C@H]1O [voglibose] | competitive inhibitors | – | – |
| – | – | – | – | – | – | – | – | – | – | – | O=c1c(O)c(-c2ccc(O)cc2O)oc2cc(O)cc(O)c12 [morin] | – | mixed-type | – |
| – | – | – | – | – | – | – | – | – | – | – | O=c1c(O)c(-c2ccccc2)oc2cc(O)cc(O)c12 [galangin] | – | mixed-type | – |
| Mixed-type | 11.42 ± 0.06 ×10^4 L mol^−1 | 0.97 ± 0.01 | -6.948 ± 0.0072 | 11.20 ± 0.06 ×10^4 L mol^−1 | 0.99 ± 0.01 | -7.027 ± 0.0072 | 1.01 ± 0.01 | -7.108 ± 0.0096 | -2.923 ± 0.234 | 56.51 ± 3.27 | O=c1c(O)c(-c2ccc(O)c(O)c2)oc2cc(O)cc(O)c12 [quercetin] | – | – | inhibition of the activity of α-glucosidase [3]: approximately 75% |
| – | – | – | – | – | – | – | – | – | – | – | OCCN1C[C@H](O)[C@@H](O)[C@H](O)[C@H]1CO [miglitol] | competitive inhibitors | – | – |
| Mixed-type | 9.91 ± 0.08 ×10^4 L mol^−1 | 0.87 ± 0.01 | -6.938 ± 0.0072 | 8.81 ± 0.05 ×10^4 L mol^−1 | 0.93 ± 0.01 | -7.032 ± 0.0024 | 0.98 ± 0.01 | -7.122 ± 0.0048 | -2.32 ± 0.237 | 64.84 ± 3.25 | O=c1c(O)c(-c2ccc(O)cc2)oc2cc(O)cc(O)c12 [kaempferol] | – | – | inhibition of the activity of α-glucosidase [3]: approximately 60%; Ksv, Stern–Volmer quenching constant ([4]; 310 K): 8.04 ± 0.02 ×10^4 L mol^−1 |
| – | – | – | – | – | – | – | – | – | – | – | O=c1cc(-c2ccc(O)c(O)c2)oc2cc(O)cc(O)c12 [luteolin] | – | mixed-type | – |
| Mixed-type | 14.26 ± 0.03 ×10^4 L mol^−1 | 0.99 ± 0.01 | -7.012 ± 0.012 | 13.81 ± 0.04 ×10^4 L mol^−1 | 1.04 ± 0.01 | -7.075 ± 0.0096 | 1.06 ± 0.01 | -7.139 ± 0.0096 | -3.862 ± 0.136 | 44.22 ± 1.17 | O=c1c(O)c(-c2cc(O)c(O)c(O)c2)oc2cc(O)cc(O)c12 [myricetin] | – | – | random coil percentage of α-glucosidase [5, 9]: 28.0%; α-helix content of α-glucosidase [5, 9]: 17.6%; β-sheet proportion of α-glucosidase [5, 9]: 45.7%; β-turn content of α-glucosidase [5, 9]: 8.7%; random coil percentage of α-glucosidase [5, 10]: 28.2%; α-helix content of α-glucosidase [5, 10]: 15.5%; β-sheet proportion of α-glucosidase [5, 10]: 49.9%; β-turn content of α-glucosidase [5, 10]: 6.4%; reversibility of inhibition [6]: reversible inhibitor; Ksv, Stern–Volmer quenching constant ([4]; 310 K): 13.05 ± 0.03 ×10^4 L mol^−1 |
| Competitive | – | – | – | – | – | – | – | – | – | – | C[C@H]1O[C@H](O[C@H]2[C@H](O)[C@@H](O)[C@@H](O[C@H]3[C@H](O)[C@@H](O)C(O)O[C@@H]3CO)O[C@@H]2CO)[C@H](O)[C@@H](O)[C@@H]1N[C@H]1C=C(CO)[C@@H](O)[C@H](O)[C@H]1O (stereo partly drawn) [acarbose, reference compound] | competitive inhibitors | – | – |
| – | – | – | – | – | – | – | – | – | – | – | O=c1c(-c2ccc(O)cc2)coc2cc(O)cc(O)c12 [genistein] | – | mixed-type | – |

— paper PMC9055920 (RSC Advances, 2020)
